Assay results gathered from unrelated publications.
Each line is one published result; the experiments were not run side by side.

| Compound | test | test system | conditions | endpoint | value |
| --- | --- | --- | --- | --- | --- |
| CCOCC(=O)N1CC[C@@H](C)[C@H](C(=O)NCc2nc(-c3ccc(C)nc3)cs2)C1 (racemic) | metabolic stability | male Sprague-Dawley rat, liver microsomes | 0.5 µM | microsomal CLint | 53 µL/min/mg |
| CC1(C(F)(F)F)NC(=O)N(c2ccc(F)c(C(F)(F)F)c2)C1=O (centres unmarked) | HPLC | – | pH 7.4 | chromatographic logD | 3.5 |
| Cc1ccc(-c2csc(CNC(=O)[C@H]3CCCN(C(=O)[C@H]4CCC(C)(C)O4)[C@H]3C)n2)cn1 | metabolic stability | male Sprague-Dawley rat, liver microsomes | 0.5 µM | microsomal CLint | 197 µL/min/mg |
| CN1CCN(c2cccc(-c3ccc4ncnc(Nc5ccc(Cl)c(Cl)c5)c4c3)c2)CC1 | shake flask | aqueous buffer | pH 7.4 | logD | > 4.1 |
| CC1(C(F)F)NC(=O)N(c2ccc(F)c(C(F)(F)F)c2)C1=O (centres unmarked) | HPLC | – | pH 7.4 | chromatographic logD | 3.2 |
| C[C@H]1CN(c2ccc(C3CCC(=O)NC3=O)cc2F)CCN1CC12CCC(NS(=O)(=O)c3ccc(Nc4ncc(C(F)(F)F)c(N5CCC[C@](C)(O)C5)n4)c(F)c3)(CC1)CO2 (some centres unmarked) | metabolic stability | human, liver microsomes | 1 µM | scaled CLint | 22 mL/min/kg |
| O=C(NCc1nc(-c2ccc(C(F)(F)F)cc2)cs1)[C@H]1CCCN(C(=O)COCCN2CCCC2)C1 | metabolic stability | human, liver microsomes | 0.5 µM | microsomal CLint | 14 µL/min/mg |
| Cc1cc(S(=O)(=O)NC2CC(N3CCN(CC4CCN(c5ccc6c(c5F)n(C)c(=O)n6C5CCC(=O)NC5=O)CC4)CC3)C2)ccc1Nc1ncc(C(F)(F)F)c(N2CCCC(C)(O)C2)n1 (centres unmarked) | metabolic stability | rat, liver microsomes | 1 µM | scaled CLint | < 21 mL/min/kg |
| COc1ccc2c(c1)CN(C(=O)CCN1CCC(Cc3ccccc3)CC1)CC[S@@+]2[O-] | – | male human, plasma | intravenous, 0.6 mg/kg, healthy volunteers | clearance | 175 mL/min |
| Cc1cc(N2C(=O)NC(C)(C)C2=O)cc(C(F)(F)F)n1 | HPLC | – | pH 7.4 | chromatographic logD | 2.2 |
| C[C@]1(O)CCCN(c2nc(Nc3ccc(S(=O)(=O)N[C@@H]4CCN(CC5CCN(c6ccc(C7CCC(=O)NC7=O)cc6F)CC5)C[C@H]4F)cc3F)ncc2C(F)(F)F)C1 (some centres unmarked) | metabolic stability | human, liver microsomes | 1 µM | scaled CLint | 22 mL/min/kg |
| c1cc(-c2ccc3ncnc(Nc4ncco4)c3c2)nc(N2CCOCC2)c1 | shake flask | aqueous buffer | pH 7.4 | logD | 3.1 |
| CCN(CC)CCCOc1ccc2c(=O)c3c([nH]c2c1)CCCC3 | metabolic stability | human, liver microsomes | 1 µM, pH 7.4 | microsomal CLint | 5.53 µL/min/mg |
| CC1(C)NC(=O)N(c2ccc(F)c(OC(F)(F)F)c2)C1=O | HPLC | – | pH 7.4 | chromatographic logD | 2.9 |
| O=c1c2c([nH]c3ccc(F)c(Oc4ccc(OC(F)(F)F)cc4)c13)CCCC2 | metabolic stability | human, liver microsomes | 1 µM, pH 7.4 | microsomal CLint | 92.7 µL/min/mg |
| c1coc(Nc2ncnc3ccc(-c4cncc(N5CCOCC5)n4)cc23)n1 | shake flask | aqueous buffer | pH 7.4 | logD | 3.5 |

| Compound | test | test system | conditions | endpoint | value |
| --- | --- | --- | --- | --- | --- |
| CC(C)(N)COCC(=O)N1CCC[C@H](C(=O)NCc2nc(-c3ccc(C(F)(F)F)cc3)cs2)C1 | metabolic stability | male Sprague-Dawley rat, hepatocytes | 0.5 µM | scaled CLint | 21 mL/min/kg |
| CNS(=O)(=O)c1ccc(Nc2ncc(C(F)(F)F)c(N3CCC(C)(O)CC3)n2)c(C)c1 | metabolic stability | rat, liver microsomes | 1 µM | scaled CLint | 38 mL/min/kg |
| CC1(C)NC(=O)N(c2ccc(F)c(F)c2)C1=O | HPLC | – | pH 7.4 | chromatographic logD | 1.8 |
| CCONC(=O)N1CCC[C@H](C(=O)NCc2nc(-c3ccc(C#N)cc3)cs2)C1 | metabolic stability | human, liver microsomes | 0.5 µM | microsomal CLint | 9 µL/min/mg |
| C[C@H]1CN(CC2CCN(c3ccc(C4CCC(=O)NC4=O)cc3F)CC2)CC[C@H]1NS(=O)(=O)c1ccc(Nc2ncc(C(F)(F)F)c(N3CCC[C@](C)(O)C3)n2)c(F)c1 (some centres unmarked) | metabolic stability | human, liver microsomes | 1 µM | scaled CLint | 23 mL/min/kg |
| c1cc(-c2ccc3ncnc(NC4CCOCC4)c3c2)cc(N2CCOCC2)c1 | shake flask | aqueous buffer | pH 7.4 | logD | 3.3 |
| O=c1c2ccc(Oc3ccc(OC(F)(F)F)cc3)cc2[nH]c2cc(F)c(Cl)cc12 | metabolic stability | human, liver microsomes | 1 µM, pH 7.4 | microsomal CLint | 2.59 µL/min/mg |
| CC(C)C[C@H](NC(=O)[C@H](CC(C)C)NC(=O)[C@H](Cc1c[nH]c2ccccc12)NC(=O)[C@H](CCC(=O)O)NC(=O)[C@@H](NC(=O)[C@H](Cc1ccccc1)NC(=O)[C@H](CCC(=O)O)NC(=O)[C@H](CCCCNC(=O)COCCOCCNC(=O)COCCOCCNC(=O)CC[C@H](NC(=O)CCCCCCCCCCCCCCCCCCC(=O)O)C(=O)O)NC(=O)[C@H](C)NC(=O)[C@H](CCCCN)NC(=O)[C@H](CCCCN)NC(=O)[C@H](CCC(=O)O)NC(=O)[C@H](CC(=O)O)NC(=O)[C@H](CC(C)C)NC(=O)[C@H](Cc1ccc(O)cc1)NC(=O)[C@H](CCCCN)NC(=O)[C@H](CO)NC(=O)[C@H](Cc1ccc(O)cc1)NC(=O)[C@H](CC(=O)O)NC(=O)[C@H](CO)NC(=O)[C@@H](NC(=O)[C@H](Cc1ccccc1)NC(=O)[C@@H](NC(=O)CNC(=O)[C@H](CCC(N)=O)NC(=O)C(C)(C)NC(=O)[C@@H](N)Cc1c[nH]cn1)[C@@H](C)O)[C@@H](C)O)C(C)C)C(=O)N[C@@H](CCC(=O)O)C(=O)NCC(=O)NCC(=O)N1CCC[C@H]1C(=O)N[C@@H](CO)C(=O)N[C@@H](CO)C(=O)NCC(N)=O | – | human, plasma | subcutaneous, 16 mg, multiple doses, patients | CL/F | 0.5 mL/min |
| CC1(C)NC(=O)N(c2ccc(F)c(Br)c2)C1=O | HPLC | – | pH 7.4 | chromatographic logD | 2.4 |
| Cc1cc(S(=O)(=O)N[C@H]2CC[C@H](CN3CCN(c4ccc(C5CCC(=O)NC5=O)c(Cl)c4)CC3)CC2)ccc1Nc1ncc(C(F)(F)F)c(N2CCC[C@](C)(O)C2)n1 (some centres unmarked) | metabolic stability | human, liver microsomes | 1 µM | scaled CLint | 20 mL/min/kg |
| O=c1c2ccc(Oc3ccc(OC(F)(F)F)cc3)cc2[nH]c2ccc(Cl)c(F)c12 | metabolic stability | human, liver microsomes | 1 µM, pH 7.4 | microsomal CLint | 9.02 µL/min/mg |
| CCONC(=O)N1CCC[C@H](C(=O)N[C@H](C)c2nc(-c3ccc(C#N)cc3)cs2)C1 | metabolic stability | male Sprague-Dawley rat, liver microsomes | 0.5 µM | microsomal CLint | 29 µL/min/mg |
| CCS(=O)(=O)N1CCC2(CC1)NC(=O)N(c1ccc(F)c(C(F)(F)F)c1)C2=O | HPLC | – | pH 7.4 | chromatographic logD | 3.1 |
| Cc1cc(S(=O)(=O)NC2CC(N3CC[C@@H](OC4CN(c5cccc6c5n(C)c(=O)n6C5CCC(=O)NC5=O)C4)[C@H](F)C3)C2)ccc1Nc1ncc(C(F)(F)F)c(N2CCC[C@](C)(O)C2)n1 (some centres unmarked) | metabolic stability | rat, liver microsomes | 1 µM | scaled CLint | 23 mL/min/kg |
| O=C1NC(CF)(CF)C(=O)N1c1ccc(F)c(C(F)(F)F)c1 | HPLC | – | pH 7.4 | chromatographic logD | 3 |
| COCC(=O)N1CCC[C@H](C(=O)NCc2nc(-c3ccccc3)cs2)C1 | metabolic stability | male Sprague-Dawley rat, liver microsomes | 0.5 µM | microsomal CLint | 19 µL/min/mg |
